Test results published in ChEMBL document CHEMBL4513216, “Probing the Open Global Health Chemical Diversity Library for Multistage-Active Starting Points for Next-Generation Antimalarials” (ACS Infect Dis, 2020).

Test: Toxicity liver stage against HepG2, at 10uM
Type: cell-based
Set-up: test concentration 10 uM, cell line HepG2-A16-CD81EGFP
Conditions: human, HepG2-A16-CD81EGFP cells; read-out: INHIBITION
How it was run: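 Uninfected HepG2-A16-CD81EGFP cells, 3 × 10^3 per well, 1536-well, plated on prespotted compound at 10 μM final, parasite-free screening media added to match infected plates; puromycin 10 μM positive, DMSO 0.5% negative; run in parallel with 48 h PbLuc assay at 37 °C, 5% CO2; viability by CellTiter-Glo luminescence, normalized to controls.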

| Structure (SMILES) | cytotoxicity at 10 µM |
| --- | --- |
| FC(F)(F)c1ccc2nc([C@H]3CCN(C4CCCCC4)C3)[nH]c2c1 | -0.668% |
| Cn1c(CN2CCCCC2)cc(=O)c(O)c1CN1CCCCC1 | -2.34% |
| CC(C)n1ncc2c1NC(=O)CC21C(=O)Nc2c(Cl)ccc(Cl)c21 (stereo not given) | 1.19% |
| O=C(Nc1nc2c(s1)CN(S(=O)(=O)C1CC1)CC2)c1ccc(Cl)s1 | 21.3% |
| CN1CCCC(C(=O)N2CCC(Oc3ccc(C#N)cn3)CC2)C1 (stereo not given) | -5.6% |
| CCS(=O)(=O)NCc1nc(C)cc(N2CCCCC2)n1 | 6.79% |
| CC1N(CC2CC2)C(=O)COC12CCN(C(=O)c1cccs1)CC2 (stereo not given) | -3.64% |
| O=C(c1cc(F)cc(F)c1)N1CCC2(CC1)CC2 | 5.04% |
| Cc1noc(C)c1CN1C[C@@H](OCC(=O)N(C)C)[C@H]2OCCC[C@H]21 | 12.1% |
| CCN(CC)S(=O)(=O)N1CC[C@H](c2ccccc2)[C@@H]2[C@H]1CCCCN2C | 3.74% |
| Nc1cc(-c2cccs2)nn(CC(=O)N2CCc3ccccc32)c1=O | -10% |
| c1cnc(N2CCCC(c3cc4cccnc4[nH]3)C2)nc1 (stereo not given) | -9.42% |
| CSc1ccc(CN2CCCC3(CNC(=O)c4ccccc4O3)C2)cc1 (stereo not given) | 3.52% |
| Cc1cc(C)c2cc(CNC3CCCCC3)c3nn(C)c(=O)n3c2c1 | -4.55% |
| COc1ccc(C2Nc3cc(Cl)ccc3C3=NCCN32)cc1OC (stereo not given) | 1.05% |
| O=C(O)c1ccc(S(=O)(=O)Nc2cnn(CC(F)(F)F)c2)cc1 | -7.52% |
| Cc1noc(C2CCCN(C(=O)c3scnc3Cl)C2)n1 (stereo not given) | 17.2% |
| CCN1CCOC(CNCc2ccc(C)s2)C1 (stereo not given) | 2.35% |
| O=C(NC1CCN(CC2CC2)C1)N1CCC(OC2CCCCC2)CC1 (stereo not given) | 4.75% |
| COc1ccc(CNCc2cc(Br)c3c(c2)OCO3)cc1 | 12.1% |
| COc1cccc(-c2ccc(CNC(=O)c3ccc(=O)n(C)c3)cc2)c1 | 22.3% |
| Cc1nn(C)c(C)c1S(=O)(=O)NCC1(C(N)=O)CCOCC1 | 14.9% |

| Structure (SMILES) | cytotoxicity at 10 µM |
| --- | --- |
| c1cc(N2CCC(CN3CCOCC3)CC2)c2sccc2n1 | 10.8% |
| c1cc2c(cc1CSCc1noc(C3CC3)n1)OCCO2 | 10.4% |
| COc1cc(CNCCn2cc(C)cn2)c2c(c1)CC(C)O2 (stereo not given) | 19.1% |
| COc1cc(CNCCn2cccn2)c2c(c1)CC(C)O2 (stereo not given) | 13.7% |
| Cc1cc(C)c(CNC(=O)NCCNc2cnccn2)c(=O)[nH]1 | -43.6% |
| O=C(Nc1ccc(Cl)cn1)C1CCCN(CCc2ccncc2)C1 (stereo not given) | -8.87% |
| Cc1cnn(Cc2cc(F)ccc2F)c1NC(=O)CNC(=O)C1CC1 | 2.3% |
| Cc1ccc(NC(=O)NCC2(N3CCOCC3)CCSC2)c(C)c1 (stereo not given) | 1.15% |
| CCOCCN1CCN(Cc2nnc(C3CC3)o2)CC1C (stereo not given) | 12.9% |
| CCc1noc(C(C)N(C)CC(=O)Nc2ccc(Br)cc2C)n1 (stereo not given) | 19.6% |
| CCOc1cc(CN(C)CCCC#N)ccc1OC(F)F | -10.3% |
| Cc1noc(CN2CC=C(c3c[nH]c4ncccc34)CC2)n1 | 44.7% |
| CCC(Nc1ccc(Oc2ccc(C#N)cc2OC)cc1)C(N)=O (stereo not given) | 65.7% |
| CC(NCc1cnc(C2CCC2)s1)c1cccc(-n2cccn2)c1 (stereo not given) | 2.34% |
| COc1cc(NCc2ncc[nH]2)ccc1Br | 11.2% |
| CC(=O)N(CCc1nc(-c2cc(C(N)=O)oc2C)cs1)C(C)C | 0.988% |
| CNC(=O)CCN1CCCCCC1c1ccc(C)o1 (stereo not given) | -10.2% |
| O=C(c1cc[nH]n1)N(Cc1ccccc1)CC1CCC1 | -6.74% |
| COCCN1CCC(CNC(=O)c2cc(Cl)c[nH]2)CC1 | 5.2% |
| c1ccc(CNc2ccccc2N2CCCC2)nc1 | 10.9% |
| O=C1NCCN1C1CCN(c2ccnc(-c3ccccc3)n2)CC1 | 36.2% |
| CCCN(C)CC1CCN(c2ccc(Br)c(C)n2)C1 (stereo not given) | 14.8% |

| Structure (SMILES) | cytotoxicity at 10 µM |
| --- | --- |
| CCOCCCC(=O)Nc1cc(C(N)=O)ccc1N1CCCCC1 | -48% |
| CNc1nc(CNC(=O)Nc2ccc(OC(C)C)cc2F)cs1 | 61.2% |
| Cc1ccc(CN2CCCC3(CCN(Cc4ccc(C)o4)C3)C2)o1 (stereo not given) | -107% |
| Cn1cc(N2CC3(CCN(C(=O)c4cccn4C)CC3)OCC2=O)cn1 | -81.1% |
| CC1=N[C@@]2(CC[C@@H]3CN(C(=O)NCc4cccc(F)c4)C[C@@H]32)C(=O)N1 | -73.4% |
| CC(=O)N1CCC2(CCN(Cc3ccc(Cl)c(C(F)(F)F)c3)CC2)C1 | -81.9% |
| Cc1ncc(-c2ccnc(NCCc3ccc(F)cc3)n2)c(=O)[nH]1 | -7.3% |
| CC(C)Nc1nc2c(s1)C(=O)CN(C(=O)NCc1ccccc1)C2 | 75.6% |
| COc1ccc2nc(CNC(=O)c3cc(C(C)C)no3)[nH]c2c1 | -0.527% |
| CCn1cc(CN2CCCC(COc3ccc(F)cc3)C2)cn1 (stereo not given) | -59.6% |
| CN1CCN(Cc2noc(CCc3nc(-c4ccccc4)no3)n2)CC1 | 6.41% |
| O=C1O[C@@H]2CN(c3ccncc3)C[C@@H]2N1CCCc1ccc(F)cc1 | -3.73% |
| CCOC(=O)c1ccc(N2CCN(Cc3c(C)nn(C)c3Cl)CC2)nc1 | 20.5% |
| CCc1nc(N)nc(N(C)Cc2nncn2CCOC)c1C | -6.41% |
| Cc1nc(NCc2noc(C3CCCO3)n2)c2sccc2n1 (stereo not given) | 50.2% |
| O=C(NCc1cccnc1N1CCCC(O)C1)c1ccsc1 (stereo not given) | 14.3% |
| COCCC(=O)NCC1COc2cc(OC)ccc2C1 (stereo not given) | 0.0723% |
| Cc1nc(CNCc2cccnc2Oc2ccc(C)c(F)c2F)c[nH]1 | 6.87% |
| FC(F)Oc1ccccc1CN1CCCC(c2nccn2CC2CC2)C1 (stereo not given) | 6.64% |
| O=C(c1scc2c1OCCO2)N1CCOC(CCc2ccccc2)C1 (stereo not given) | 10.5% |
| Cc1cc(CNC(=O)CCCN2CCCCC2)n(C)n1 | -10.3% |
| COCC(=O)N1CCCN(Cc2c(C)nc3ccc(Cl)cn23)CC1 | 5.39% |

| Structure (SMILES) | cytotoxicity at 10 µM |
| --- | --- |
| Fc1cccc2ncnc(NCCCc3ccncc3)c12 | 7.02% |
| CN(C)C1CCN(c2cc(-c3ccccc3)nc3ccnn23)C1 (stereo not given) | -53.5% |
| CN(C)C(=O)CN1CCCN(CC2CCOc3ccccc3C2)CC1 (stereo not given) | -3.42% |
| Cn1cnnc1CC1CCN(Cc2nn(C)c3cccc(Cl)c23)CC1 | -1.62% |
| COc1ccc2c(c1)Cc1c-2nc(N)c(C#N)c1C1CCOC1 (stereo not given) | 24.4% |
| Cc1nn(C)cc1-c1ccnc(N(C)Cc2cnn(C)c2)n1 | 19.9% |
| CN1CCCC(CCC(=O)N2CCc3sc(C(=O)N(C)C)cc3C2)C1 (stereo not given) | 1.42% |
| CC(C)N1CCC(C(=O)N2CCC(c3ccc(F)cc3)C2)CC1 (stereo not given) | -58.1% |
| NCC1Cc2cc(Oc3cc(F)c(CN4CCCC4)c(F)c3)ccc2O1 (stereo not given) | -8.97% |
| CN(CC1CCCCO1)c1nc(-c2cccnc2)nc2c1CCNC2 (stereo not given) | 3.01% |
| Cc1cccc2sc(NC(=O)CN3CCCC(O)(CO)C3)nc12 (stereo not given) | 16.9% |
| CSCc1ccc(N2CCC(C(O)Cc3ccccc3)CC2)nc1 (stereo not given) | 2.45% |
| CCC(NC(=O)C1CCN(S(C)(=O)=O)CC1)c1ccc(OC)cc1 (stereo not given) | -1.82% |
| Cc1nn(C)c2nc(N3CCC(C(O)Cc4ccccc4)CC3)sc12 (stereo not given) | 28.2% |
| CO[C@H]1C[C@@H](O)C12CCN(C(=O)CCCOc1ccccc1)CC2 | -2.22% |
| CC(C)c1nc(CN(C)Cc2cnc(N3CCOCC3)nc2)no1 | 10.1% |
| Cc1noc(C)c1C(=O)NCc1ccc(N2CCC(C)CC2)nc1 | 8.43% |
| Cc1cnn(CC2CN(Cc3nc4ccccc4s3)CCO2)c1 (stereo not given) | 0.639% |
| O=C(CNCCn1cccn1)NCC1(c2ccccc2)CCC1 | -26.7% |
| O=C1NCCN1C1CCCN(Cc2coc(-c3ccc(F)cc3)n2)C1 (stereo not given) | 8.63% |
| Cc1ccc(CNCc2ccc(-n3nc(C)cc3C)nc2)cc1 | -0.164% |
| CCOc1ccc(CN2CCN(C(=O)c3ccc(C)n3C)CC2)cc1 | 19.2% |

| Structure (SMILES) | cytotoxicity at 10 µM |
| --- | --- |
| c1ccc2sc(CN3CCOC(Cn4cccn4)C3)nc2c1 (stereo not given) | -10.2% |
| CC(Cn1cccn1)NC(=O)N1CCN(Cc2cccnc2)CC1 (stereo not given) | -18.2% |
| CC(O)CNCc1ccc(OCc2ccc3c(c2)OCCO3)cc1 (stereo not given) | -4.61% |
| Cc1cc(C[C@@H]2CCC[C@H]2NCc2ccccc2F)on1 | -6.19% |
| CC1(C)CC(N(Cc2cccnc2)Cc2cccc(F)c2)CC(C)(C)N1 | -6.41% |
| Clc1ccc(C2(CNC3=NCCN3)CCCCC2)cc1 | 38.2% |
| N#Cc1ccc(N2CCC3(CC2)CC(Oc2cccnc2)CO3)cc1 (stereo not given) | 50.9% |
| Cc1nc2c(cc1C(=O)O)CCN(CC1CC1)CC2 | -154% |
| Cn1cc(CNC2CCC(O)CC2)c(-c2cc3ccccc3o2)n1 (stereo not given) | -48% |
| COCCC1COC2(CCN(C(=O)c3ccncc3)CC2)C1 (stereo not given) | -74.9% |
| COCCN1CCc2cc(C(=O)NC(C)C)c(NCC(C)C)nc2CC1 | -163% |
| c1ccc(COC[C@@H]2CCC[C@]23CN(Cc2nccs2)CCO3)nc1 | -65.4% |
| CCS(=O)(=O)N1CCC2(CC1)CN(CC1CCOC1)c1ccccc12 (stereo not given) | -85.9% |
| CC1=N[C@@]2(CC[C@@H]3CN(CC4CC4)C[C@@H]32)C(=O)N1CC(C)C | -84% |
| c1cc(CNCc2ccc(-n3cncn3)nc2)cc(OC2CCCC2)c1 | 2.3% |
| COc1cc(N2C[C@@H]3COC[C@]3(COc3ncccc3F)C2)ncn1 | -67.5% |
| CCN(CC)Cc1cn2c(n1)CN(C(=O)Cc1ccsc1)CC2 | -143% |
| CC(C)N(C)Cc1cn2c(n1)CN(C(=O)Cc1ccccc1)CC2 | -135% |
| Cc1noc(C)c1CN1CC[C@@H](OCC2CC2)[C@@H](Cc2ccccc2)C1 | 11.5% |
| Cc1ccc(CN2CCn3cc(CN4CCN(C)CC4)nc3C2)cc1 | -125% |
| CCOc1cc(C=Cc2ncc(C(=O)NC)s2)ccc1OC | -0.58% |
| CCOc1c(Br)cc(C2c3c(n[nH]c3C)N=C3COC(=O)C32)cc1OC (stereo not given) | 47.1% |
